Source: ChEMBL document CHEMBL4513216, “Probing the Open Global Health Chemical Diversity Library for Multistage-Active Starting Points for Next-Generation Antimalarials” (ACS Infect Dis, 2020)

Assay: Toxicity liver stage against HepG2, at 10uM
Type: cell-based
Design: test concentration 10 uM, cell line HepG2-A16-CD81EGFP
Conditions: human, HepG2-A16-CD81EGFP cells; read-out: INHIBITION
In short: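 Uninfected HepG2-A16-CD81EGFP cells, 3 × 10^3 per well, 1536-well, plated on prespotted compound at 10 μM final, parasite-free screening media added to match infected plates; puromycin 10 μM positive, DMSO 0.5% negative; run in parallel with 48 h PbLuc assay at 37 °C, 5% CO2; viability by CellTiter-Glo luminescence, normalized to controls.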

Row | SMILES | cytotoxicity at 10 µM
1 | N#Cc1ncn(CCS(=O)(=O)c2ccc(Br)cc2)n1 | -17.2%
2 | CC(C)(CNc1ccc(S(=O)(=O)C(F)F)cc1)N1CCOCC1 | 26.7%
3 | c1ccc(OCC2CC3(CCN(CC4CCOCC4)CC3)CO2)nc1 (stereo unspecified) | -1.37%
4 | O=C1CC[C@H]2[C@H](CCN2C(=O)N2CCCC2)N1Cc1ccncc1 | -2.04%
5 | Cc1ccc(N2N=C(C(N)=O)S(=O)(=O)c3cccnc32)cc1 | 4.28%
6 | O=C(CCc1ccccc1)N1CCn2cc(CN3CCCC3)nc2C1 | -1.66%
7 | Cn1ccnc1C(=O)N1CCOC(Cc2ccccc2Cl)C1 (stereo unspecified) | -12.2%
8 | CCC(CC)C(=O)N1CCC(c2nn(CCN)c3nccnc23)C1 (stereo unspecified) | -25.5%
9 | Cc1ccc2c(c1)C(=O)NCC1(CCN(C(=O)c3sccc3C)CC1)O2 | -11.7%
10 | CC(C)N1CCC(Cc2cncc(-c3cc(F)ccc3C(=O)O)n2)CC1 | -8.36%
11 | Cc1cncc(C2CCN(Cc3cccn3C)CC2)n1 | -6.94%
12 | O=C1CCCN1CCCC(=O)N1CCCC(Cc2cccnc2)C1 (stereo unspecified) | -4.5%
13 | CC(C)(C)C(=O)N1CCCC1c1nc(O)cc(-c2ccccn2)n1 (stereo unspecified) | -1.26%
14 | Cc1ccc(C)c(CC(=O)NC2CCS(=O)(=O)CC2)c1 | -9.56%
15 | CNS(=O)(=O)Cc1cccc(CNCc2ccsc2)c1 | 11.7%
16 | O=C(NCC(O)c1cccs1)c1sccc1OC(F)F (stereo unspecified) | -2.45%
17 | Cc1noc(NCc2cn(C)nc2-c2cccnc2)n1 | 6.87%
18 | CCCNC(=O)C(C)NC(=O)Nc1ccccc1SC(F)F (stereo unspecified) | 5.09%
19 | Cc1cc(C(=O)NCC2CCC3(CC2)OCCO3)[nH]n1 | -10.7%
20 | CN(Cc1ccccc1)C(=O)CCS(=O)(=O)c1ccc2c(c1)OCCO2 | -7.08%
21 | O=C1CCC(=O)N1CCOc1nc(-c2ccccc2Cl)no1 | 6.97%

Row | SMILES | cytotoxicity at 10 µM
22 | CN(C)S(=O)(=O)c1cccc(CNc2cc(CO)ccc2Cl)c1 | 5.36%
23 | Cc1ccc(C(=O)O)cc1S(=O)(=O)N(CC(C)O)c1ccccc1 (stereo unspecified) | 9.83%
24 | CC(C)Nc1ncccc1C(=O)NCc1cnc(N(C)C)n1C | -10.1%
25 | CNC(=O)COc1cccc(CNC(=O)c2c(C)noc2C)c1 | -4.93%
26 | Cc1cc(CNC(C)Cn2cncn2)ccc1Br (stereo unspecified) | 2.33%
27 | CC(=O)N1CCC(C(=O)NC2CCc3nccn3C2)CC1 (stereo unspecified) | -13.4%
28 | Cc1cc(NCc2ccc(S(N)(=O)=O)cc2)nc(C)n1 | -2.08%
29 | Cc1cc(C(C)(O)CNC(=O)OC(C)(C)C)c(C)o1 (stereo unspecified) | 10.5%
30 | COc1ccnc(N2CCCN(C(=O)CCc3cnn(C)c3)CC2)n1 | 17.7%
31 | Cc1ncc(CNCC(=O)NCC(F)(F)F)n1-c1ccccc1 | 5.57%
32 | CCN1CC2(CC1=O)CN(C(C)=O)CCN(C(=O)NC)C2 (stereo unspecified) | -3.62%
33 | O=C1C[C@H]2[C@H](CCN2C(=O)c2ccno2)N1CC1CC1 | 2.77%
34 | O=C(NCCN1CCOCC1)C1=NOC2(CCN(Cc3nccs3)C2)C1 (stereo unspecified) | -79.3%
35 | CN(Cc1ccco1)[C@@H]1CN(Cc2ccoc2)C[C@@H]2CCCO[C@@H]21 | -1.6%
36 | COCC(=O)NCc1cc(=O)n2c(n1)CN(Cc1ccsc1)CCC2 | 0.281%
37 | Cc1noc([C@H]2C[C@@H]3CCN(C(=O)C4CCOCC4)C[C@H]3O2)n1 | 7.62%
38 | O=C(C1CCOC1)N1CCc2ncc(CNc3ccccn3)n2CC1 (stereo unspecified) | 0.0499%
39 | c1ccc(-c2nc(CCNc3nnc(C4CCC4)o3)no2)cc1 | -3.37%
40 | CCC(CO)N(Cc1cccs1)C(=O)Cc1ccncc1 (stereo unspecified) | -9.67%
41 | CN(Cc1n[nH]c2c1CCCC2)c1cc(N2CCOCC2)nc(N)n1 | -7.7%
42 | Cc1ccnn1CCC(=O)N(Cc1ccsc1)CC(C)C | -57.4%

Row | SMILES | cytotoxicity at 10 µM
43 | O=C(NCc1nc(C2CCCCC2)no1)C1CC(=O)N(C2CC2)C1 (stereo unspecified) | 1.5%
44 | O=C(Nc1ccc(-c2ccccc2)cc1)N1C[C@@H]2CNC[C@]2(C(=O)O)C1 | -44.7%
45 | CN(C)CCN(C)c1ccc(-c2nc(COc3ccccc3)no2)cn1 | 4.35%
46 | CCC[C@@H]1CN(Cc2nnc(-c3cccc(F)c3)o2)C[C@H]1NC(C)=O | 0.833%
47 | CC(C)SCC(=O)NCc1cc2n(n1)CCCN(C1CCCCC1)C2 | 2.37%
48 | CC[C@@H](CO)NC(=O)c1coc(COc2ccc3sc(C)nc3c2)n1 | 4.67%
49 | Cc1cccc(C)c1NC(=O)c1cccc(CN2CCCC2C)c1 (stereo unspecified) | 4.73%
50 | CC(C)NC(=O)[C@@H]1C[C@H](N)CN1C(=O)C1(c2ccc(Cl)cc2)CCC1 | 3.92%
51 | Cc1[nH]nc(CCC(=O)NCC2CCCN(C3CCCC3)C2)c1C (stereo unspecified) | -7.7%
52 | Cc1cc(C)cc(N2CCN(Cc3cccnc3)CC2=O)c1 | 5.02%
53 | Cc1ccccc1OC(C(=O)N1CCC2(CC1)CN(C)C(=O)O2)C(C)C (stereo unspecified) | -52.4%
54 | Cc1ccnc(C(Nc2nccc(-c3ccc(C)nc3C)n2)C2CC2)c1 (stereo unspecified) | -1.89%
55 | CC(=O)Nc1cccc(C(=O)N2CCc3c(nc(N(C)C)[nH]c3=O)C2)c1 | 5.9%
56 | CSc1ccc(-n2ccnc2-c2cc3n(n2)CCNC3)cc1 | -9.94%
57 | Cc1cc(C)nc(CN2CCOC(c3ccc(Cl)cc3)C2)n1 (stereo unspecified) | -2.43%
58 | Cc1nn(C)cc1-c1ccnc(N2CCCN(CC(C)C)CC2)n1 | 4.26%
59 | COc1ccc(SC(C)C(=O)N2CCC(C(N)=O)CC2)cc1 (stereo unspecified) | 2.28%
60 | CCCC1(NC(=O)C(c2ccccc2C)N(C)C)CC1 (stereo unspecified) | -40.4%
61 | Cc1ccc2nc(CNCCCN3CCCC3)cc(O)c2c1 | -49.6%
62 | c1ccc(-c2nc(CNC3CCc4ncnn4C3)no2)cc1 (stereo unspecified) | -4.16%
63 | Cc1nccn1C1CCCN(C(=O)c2ccc(-n3cccn3)nc2)C1 (stereo unspecified) | -9.18%

Row | SMILES | cytotoxicity at 10 µM
64 | CN(C(=O)Nc1ccncc1)C1CCN(c2ccccc2)C1=O (stereo unspecified) | -10.1%
65 | Cc1cc(C)n(C2CCCN(C(=O)CCNc3ncccn3)C2)n1 (stereo unspecified) | -2.53%
66 | CN(C)CC1CN(CCOc2cccc(C#N)c2)CCO1 (stereo unspecified) | -9.63%
67 | Cc1cn2c(n1)CCC(NC(=O)CCn1ccnn1)C2 (stereo unspecified) | -2.53%
68 | CCC(=O)N1CCN(C(=O)CCn2cccn2)CC1 | -2.6%
69 | O=C(NCCNc1ncccn1)C1CCN(C(=O)C2CC2)CC1 | -3.02%
70 | Cc1nc(C)n(C2CCCN(C(=O)c3cnc[nH]3)C2)n1 (stereo unspecified) | -5.04%
71 | O=C(c1ccc(F)cc1Cl)N1CCC(Nc2cccnn2)CC1 | -8.08%
72 | c1csc(-c2noc(C3CCCNC3)n2)c1 (stereo unspecified) | -2.5%
73 | Cc1ccc(CN(CCCn2ccnc2)Cc2c[nH]cn2)s1 | -4.99%
74 | COc1ccc(CN2CCO[C@H]3[C@H](Oc4ccccn4)CC[C@@H]32)cc1 | 21.5%
75 | O=C(C[C@@H]1COC[C@H]2CN(Cc3ccccc3)C[C@@H]12)N1CCCC1 | 2.03%
76 | O[C@H]1CCN(Cc2ccoc2)[C@H]1Cc1cccnc1 | 2.36%
77 | Cc1nnc(N2CCCC3(CN(Cc4cnn(C)c4)CCO3)C2)o1 (stereo unspecified) | 4.12%
78 | CCOCC1CN(CCN(C)C)Cc2cnn(CC3CCCC3)c21 (stereo unspecified) | 5.77%
79 | CNC(=O)c1cnc(C=Cc2cc(OC)c3c(c2)OCCO3)s1 | 12.9%
80 | CCC=C(C)C(=O)NCCc1csc(N2CCCC2)n1 | 18.7%
81 | Cc1cc(C(=O)N2C[C@@H]3C(CN(C)CCc4ccccn4)[C@@H]3C2)c(C)o1 (stereo partly specified) | -50.1%
